Values after ≈ are worked out from the molar mass of the structure shown. Active and inactive are the calls of the source. The rule behind the calls is not given here.
Assays:
Assay type in all cases: functional
[1] = tested on: Acinetobacter baumannii; assay: Antibacterial activity against Acinetobacter baumannii HUMC1 harboring FhuE deletion mutant assessed as bacterial growth inhibition incubated for 20 hrs by CLSI based microbroth dilution method
In short: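 Microbroth dilution per CLSI in RPMI 1640 + 10% FCS (in place of CAMHB). Compounds as 2-fold serial dilutions; inoculum 5×10^5 CFU/mL of previously described HUMC1-derived mutant strains. Incubated static at 35 °C for 20 h. MIC read visually as lowest concentration preventing visible growth.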

[2] = tested on: Acinetobacter baumannii; assay: Antibacterial activity against Acinetobacter baumannii HUMC1 cultured in RPMI 1640 medium supplemented with 10% FCS assessed as bacterial growth inhibition incubated for 20 hrs by CLSI based microbroth dilution method
In short: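 CLSI broth microdilution in RPMI 1640 + 10% FCS in place of CAMHB. Compounds in 2-fold dilution series; inoculum 5×10^5 CFU/mL. Plates held static at 35 °C for 20 h. MIC read visually as the lowest concentration with no visible growth. […] is the reciprocal of this MIC.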

[3] = tested on: Staphylococcus aureus; assay: Antibacterial activity against Staphylococcus aureus USA300 UAMS-1625 assessed as bacterial growth inhibition incubated for 20 hrs by CLSI based microbroth dilution method
In short: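 CLSI broth microdilution in CAMHB against S. aureus USA300 UAMS-1625. Compounds in 2-fold dilution series; inoculum 5×10^5 CFU/mL. Incubated without shaking at 35 °C for 20 h. MIC read visually as the lowest concentration preventing visible growth. Fold changes are relative to the rifabutin MIC.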

[4] = Acinetobacter baumannii, HUMC1, 20 h, read-out: MIC

SMILES	MIC [2, 4] [µg/mL]	also measured
COC(=O)CN1CCC2(CC1)N=C1C(=C3NC(=O)/C(C)=C\C=C\[C@H](C)[C@H](O)[C@@H](C)[C@@H](O)[C@@H](C)[C@H](OC(C)=O)[C@H](C)[C@@H](OC)/C=C/O[C@@]4(C)Oc5c(C)c(O)c(c1c5C4=O)C3=O)N2		MIC [1]: 0.5 µg/mL (≈ 0.579 µM); MIC ([2]; Acinetobacter baumannii, HUMC1, read-out: MIC): 0.5 µg/mL (≈ 0.579 µM)
COCCN1CCC2(CC1)N=C1C(=C3NC(=O)/C(C)=C\C=C\[C@H](C)[C@H](O)[C@@H](C)[C@@H](O)[C@@H](C)[C@H](OC(C)=O)[C@H](C)[C@@H](OC)/C=C/O[C@@]4(C)Oc5c(C)c(O)c(c1c5C4=O)C3=O)N2	0.016 (≈ 0.0188 µM)	
CO[C@H]1/C=C/O[C@@]2(C)Oc3c(C)c(O)c4c(c3C2=O)C2=NC3(CCN(C5CC5)CC3)NC2=C(NC(=O)/C(C)=C\C=C\[C@H](C)[C@H](O)[C@@H](C)[C@@H](O)[C@@H](C)[C@H](OC(C)=O)[C@@H]1C)C4=O (stereo in doubt; form 2)		MIC ([2]; 20 h): 0.001 µg/mL (≈ 0.0012 µM)
CO[C@H]1/C=C/O[C@@]2(C)Oc3c(C)c(O)c4c(c3C2=O)C2=NC3(CCN(C5CCCC5)CC3)NC2=C(NC(=O)/C(C)=C\C=C\[C@H](C)[C@H](O)[C@@H](C)[C@@H](O)[C@@H](C)[C@H](OC(C)=O)[C@@H]1C)C4=O (stereo in doubt; form 2)		MIC ([2]; 20 h): 0.004 µg/mL (≈ 0.00466 µM)
CO[C@H]1/C=C/O[C@@]2(C)Oc3c(C)c(O)c4c(c3C2=O)C2=NC3(CCN(CCc5ccccc5)CC3)NC2=C(NC(=O)/C(C)=C\C=C\[C@H](C)[C@H](O)[C@@H](C)[C@@H](O)[C@@H](C)[C@H](OC(C)=O)[C@@H]1C)C4=O	0.5 (≈ 0.559 µM)	Activity [3]: Active
CO[C@H]1/C=C/O[C@@]2(C)Oc3c(C)c(O)c4c(c3C2=O)C2=NC3(CCN(Cc5ccccc5)CC3)NC2=C(NC(=O)/C(C)=C\C=C\[C@H](C)[C@H](O)[C@@H](C)[C@@H](O)[C@@H](C)[C@H](OC(C)=O)[C@@H]1C)C4=O	0.125 (≈ 0.142 µM)	Activity [3]: Active
CO[C@H]1/C=C/O[C@@]2(C)Oc3c(C)c(O)c4c(c3C2=O)C2=NC3(CCN(CC5CCCCC5)CC3)NC2=C(NC(=O)/C(C)=C\C=C\[C@H](C)[C@H](O)[C@@H](C)[C@@H](O)[C@@H](C)[C@H](OC(C)=O)[C@@H]1C)C4=O (stereo in doubt; form 1) [listing 1 of 2 here]		Activity [3]: Active
CO[C@H]1/C=C/O[C@@]2(C)Oc3c(C)c(O)c4c(c3C2=O)C(=N)C(N)=C(NC(=O)/C(C)=C\C=C\[C@H](C)[C@H](O)[C@@H](C)[C@@H](O)[C@@H](C)[C@H](OC(C)=O)[C@@H]1C)C4=O	0.5 (≈ 0.704 µM)	
CO[C@H]1/C=C/O[C@@]2(C)Oc3c(C)c(O)c4c(c3C2=O)C2=NC3(CCN(CC5CCCCC5)CC3)NC2=C(NC(=O)/C(C)=C\C=C\[C@H](C)[C@H](O)[C@@H](C)[C@@H](O)[C@@H](C)[C@H](OC(C)=O)[C@@H]1C)C4=O (stereo in doubt; form 2)		MIC ([2]; 20 h): 0.03 µg/mL (≈ 0.0338 µM)
C#CCN1CCC2(CC1)N=C1C(=C3NC(=O)/C(C)=C\C=C\[C@H](C)[C@H](O)[C@@H](C)[C@@H](O)[C@@H](C)[C@H](OC(C)=O)[C@H](C)[C@@H](OC)/C=C/O[C@@]4(C)Oc5c(C)c(O)c(c1c5C4=O)C3=O)N2	0.008 (≈ 0.00965 µM)	
CO[C@H]1/C=C/O[C@@]2(C)Oc3c(C)c(O)c4c(c3C2=O)C2=NC3(CCCCC3)NC2=C(NC(=O)/C(C)=C\C=C\[C@H](C)[C@H](O)[C@@H](C)[C@@H](O)[C@@H](C)[C@H](OC(C)=O)[C@@H]1C)C4=O	0.125 (≈ 0.158 µM)	MIC [1]: 0.5 µg/mL (≈ 0.633 µM)
CO[C@H]1/C=C/O[C@@]2(C)Oc3c(C)c(O)c4c(c3C2=O)C2=NC3(CCN(C5CCCCC5C)CC3)NC2=C(NC(=O)/C(C)=C\C=C\[C@H](C)[C@H](O)[C@@H](C)[C@@H](O)[C@@H](C)[C@H](OC(C)=O)[C@@H]1C)C4=O (some centres undefined)	0.125 (≈ 0.141 µM)	
CCOC(=O)N1CCC2(CC1)N=C1C(=C3NC(=O)/C(C)=C\C=C\[C@H](C)[C@H](O)[C@@H](C)[C@@H](O)[C@@H](C)[C@H](OC(C)=O)[C@H](C)[C@@H](OC)/C=C/O[C@@]4(C)Oc5c(C)c(O)c(c1c5C4=O)C3=O)N2	8 (≈ 9.27 µM)	
CO[C@H]1/C=C/O[C@@]2(C)Oc3c(C)c(O)c4c(c3C2=O)C2=NC3(CCN(C(C)=O)CC3)NC2=C(NC(=O)/C(C)=C\C=C\[C@H](C)[C@H](O)[C@@H](C)[C@@H](O)[C@@H](C)[C@H](OC(C)=O)[C@@H]1C)C4=O	4 (≈ 4.8 µM)	
CO[C@H]1/C=C/O[C@@]2(C)Oc3c(C)c(O)c4c(c3C2=O)C2=NC3(CCN(C(C)(C)CC(C)(C)C)CC3)NC2=C(NC(=O)/C(C)=C\C=C\[C@H](C)[C@H](O)[C@@H](C)[C@@H](O)[C@@H](C)[C@H](OC(C)=O)[C@@H]1C)C4=O	0.03 (≈ 0.0332 µM)	
CO[C@H]1/C=C/O[C@@]2(C)Oc3c(C)c(O)c4c(c3C2=O)C2=NC3(CCN(C5CCCC(C)C5)CC3)NC2=C(NC(=O)/C(C)=C\C=C\[C@H](C)[C@H](O)[C@@H](C)[C@@H](O)[C@@H](C)[C@H](OC(C)=O)[C@@H]1C)C4=O (some centres undefined)	0.03 (≈ 0.0338 µM)	

SMILES	MIC [2, 4] [µg/mL]	also measured
CO[C@H]1/C=C/O[C@@]2(C)Oc3c(C)c(O)c4c(c3C2=O)C2=NC3(CC[N+](C)(C)CC3)NC2=C(NC(=O)/C(C)=C\C=C\[C@H](C)[C@H](O)[C@@H](C)[C@@H](O)[C@@H](C)[C@H](OC(C)=O)[C@@H]1C)C4=O.[I-]	8	
CO[C@H]1/C=C/O[C@@]2(C)Oc3c(C)c(O)c4c(c3C2=O)C2=NC3(CCN(CC5CCCCC5)CC3)NC2=C(NC(=O)/C(C)=C\C=C\[C@H](C)[C@H](O)[C@@H](C)[C@@H](O)[C@@H](C)[C@H](OC(C)=O)[C@@H]1C)C4=O (stereo in doubt; form 1) [listing 2 of 2 here]	0.06 (≈ 0.0676 µM)	
CCCCN1CCC2(CC1)N=C1C(=C3NC(=O)/C(C)=C\C=C\[C@H](C)[C@H](O)[C@@H](C)[C@@H](O)[C@@H](C)[C@H](OC(C)=O)[C@H](C)[C@@H](OC)/C=C/O[C@@]4(C)Oc5c(C)c(O)c(c1c5C4=O)C3=O)N2	0.004 (≈ 0.00472 µM)	Activity [3]: Active
CO[C@H]1/C=C/O[C@@]2(C)Oc3c(C)c(O)c4c(c3C2=O)C2=NC3(CCN(C[C@H]5CCCO5)CC3)NC2=C(NC(=O)/C(C)=C\C=C\[C@H](C)[C@H](O)[C@@H](C)[C@@H](O)[C@@H](C)[C@H](OC(C)=O)[C@@H]1C)C4=O	0.125 (≈ 0.143 µM)	
CO[C@H]1/C=C/O[C@@]2(C)Oc3c(C)c(O)c4c(c3C2=O)C2=NC3(CCN(CCC(C)C)CC3)NC2=C(NC(=O)/C(C)=C\C=C\[C@H](C)[C@H](O)[C@@H](C)[C@@H](O)[C@@H](C)[C@H](OC(C)=O)[C@@H]1C)C4=O	0.016 (≈ 0.0186 µM)	MIC [1]: 0.5 µg/mL (≈ 0.581 µM); Activity [3]: Active
CO[C@H]1/C=C/O[C@@]2(C)Oc3c(C)c(O)c4c(c3C2=O)C2=NC3(CCOCC3)NC2=C(NC(=O)/C(C)=C\C=C\[C@H](C)[C@H](O)[C@@H](C)[C@@H](O)[C@@H](C)[C@H](OC(C)=O)[C@@H]1C)C4=O	2 (≈ 2.53 µM)	
CO[C@H]1/C=C/O[C@@]2(C)Oc3c(C)c(O)c4c(c3C2=O)C2=NC3(CCN(C5CCN(C)CC5)CC3)NC2=C(NC(=O)/C(C)=C\C=C\[C@H](C)[C@H](O)[C@@H](C)[C@@H](O)[C@@H](C)[C@H](OC(C)=O)[C@@H]1C)C4=O	0.25 (≈ 0.282 µM)	
COC(=O)[C@@H](C)N1CCC2(CC1)N=C1C(=C3NC(=O)/C(C)=C\C=C\[C@H](C)[C@H](O)[C@@H](C)[C@@H](O)[C@@H](C)[C@H](OC(C)=O)[C@H](C)[C@@H](OC)/C=C/O[C@@]4(C)Oc5c(C)c(O)c(c1c5C4=O)C3=O)N2	0.125 (≈ 0.143 µM)	MIC [1]: 0.5 µg/mL (≈ 0.57 µM)
COC(=O)CCCN1CCC2(CC1)N=C1C(=C3NC(=O)/C(C)=C\C=C\[C@H](C)[C@H](O)[C@@H](C)[C@@H](O)[C@@H](C)[C@H](OC(C)=O)[C@H](C)[C@@H](OC)/C=C/O[C@@]4(C)Oc5c(C)c(O)c(c1c5C4=O)C3=O)N2	0.5 (≈ 0.561 µM)	
CO[C@H]1/C=C/O[C@@]2(C)Oc3c(C)c(O)c4c(c3C2=O)C2=NC3(CCN(C5CCOCC5)CC3)NC2=C(NC(=O)/C(C)=C\C=C\[C@H](C)[C@H](O)[C@@H](C)[C@@H](O)[C@@H](C)[C@H](OC(C)=O)[C@@H]1C)C4=O	0.008 (≈ 0.00914 µM)	
CO[C@H]1/C=C/O[C@@]2(C)Oc3c(C)c(O)c4c(c3C2=O)C2=NC3(CCN(CC#N)CC3)NC2=C(NC(=O)/C(C)=C\C=C\[C@H](C)[C@H](O)[C@@H](C)[C@@H](O)[C@@H](C)[C@H](OC(C)=O)[C@@H]1C)C4=O	0.25 (≈ 0.301 µM)	
CO[C@H]1/C=C/O[C@@]2(C)Oc3c(C)c(O)c4c(c3C2=O)C2=NC3(CCN(CCN5CCOCC5)CC3)NC2=C(NC(=O)/C(C)=C\C=C\[C@H](C)[C@H](O)[C@@H](C)[C@@H](O)[C@@H](C)[C@H](OC(C)=O)[C@@H]1C)C4=O	1 (≈ 1.11 µM)	
CO[C@H]1/C=C/O[C@@]2(C)Oc3c(C)c(O)c4c(c3C2=O)C2=NC3(CCN(CC(=O)N(C)C)CC3)NC2=C(NC(=O)/C(C)=C\C=C\[C@H](C)[C@H](O)[C@@H](C)[C@@H](O)[C@@H](C)[C@H](OC(C)=O)[C@@H]1C)C4=O	0.5 (≈ 0.571 µM)	
CO[C@H]1/C=C/O[C@@]2(C)Oc3c(C)c(O)c4c(c3C2=O)C2=NC3(CCN([C@H]5CCCO5)CC3)NC2=C(NC(=O)/C(C)=C\C=C\[C@H](C)[C@H](O)[C@@H](C)[C@@H](O)[C@@H](C)[C@H](OC(C)=O)[C@@H]1C)C4=O	0.016 (≈ 0.0186 µM)	
C#CCCN1CCC2(CC1)N=C1C(=C3NC(=O)/C(C)=C\C=C\[C@H](C)[C@H](O)[C@@H](C)[C@@H](O)[C@@H](C)[C@H](OC(C)=O)[C@H](C)[C@@H](OC)/C=C/O[C@@]4(C)Oc5c(C)c(O)c(c1c5C4=O)C3=O)N2	0.004 (≈ 0.00475 µM)	

Source: ChEMBL document CHEMBL5346932, “Structure-activity relationships of actively FhuE transported rifabutin derivatives with potent activity against Acinetobacter baumannii” (Eur J Med Chem, 2023)
